Legend:
[1] = test system: Mus musculus; experiment: Compound was evaluated for percent mortality of mice inoculated with murine cytomegalovirus at a concentration of 50 mg/kg; drug toxicity control; assay type: functional
In short: (§1)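 Three-week-old female Swiss Webster mice infected ip with 2×10^5 PFU MCMV Smith strain; groups of 15 given drug ip twice daily for 5 days, starting 6, 24 or 48 h after inoculation. Toxicity controls received drug without virus. Mortality followed daily for 21 days; final mortality compared with placebo by Fisher Exact Test.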

[2] = test system: Mus musculus; experiment: Compound was evaluated for mean day of death at 1.9 mg/kg at 6 h; assay type: functional
In short: (§2)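 Three-week-old female Swiss Webster mice inoculated ip with 2×10^5 PFU MCMV Smith strain. Groups of 15 dosed ip twice daily for 5 days, starting 6, 24 or 48 h post-inoculation. Held 21 days with daily mortality checks. Final mortality and mean day of death (dying animals) computed. Mortality versus placebo by Fisher Exact Test, MDD by Mann–Whitney U-rank test.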

[3] = species on record: Mus musculus; experiment: Inhibition of herpes simplex virus […](HSV-2) in mouse embryo fibroblasts cell lines was determined by plaque assay; assay type: functional, organism-based; details: Fibroblast
In short: (§3)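 Plaque reduction used MCMV Smith in primary mouse embryo fibroblasts, HCMV AD169 in low-passage HFF, and HSV-1 E-377 and HSV-2 MS in MEF, rabbit kidney or HFF. IC50 was determined against untreated controls; two or more experiments.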

[4] = test system: Mus musculus; experiment: Compound was evaluated for percent mortality of mice inoculated with murine cytomegalovirus at a concentration of 1.9 mg/kg at 6 h; assay type: organism-based; set-up: dose 1.9 mg/kg; details: in vivo; in short: as §2
[5] = test system: Mus musculus; experiment: Compound was evaluated for 15 mice treated ip twice daily for 5 days at a dose of 16.7 mg/kg followed (MCMV) virus inoculation; assay type: functional; details: route intraperitoneal
[6] = test system: Mus musculus; experiment: Compound was evaluated for 15 mice treated ip twice daily for 5 days at a dose of 16.7 mg/kg at 6 hr followed (MCMV) virus inoculation; assay type: functional; details: route intraperitoneal; in short: as §2
[7] = test system: Mus musculus; experiment: Compound was evaluated for percent mortality of mice inoculated with murine cytomegalovirus at a concentration of 50 mg/kg at 6 h; assay type: ADME, organism-based; set-up: dose 50 mg/kg; details: in vivo; in short: as §1
[8] = test system: Mus musculus; experiment: Compound was evaluated for percent mortality of mice inoculated with murine cytomegalovirus at a concentration of 5.6 mg/kg at 24 h; assay type: ADME, organism-based; set-up: dose 5.6 mg/kg; details: in vivo; in short: as §1
[9] = test system: Mus musculus; experiment: Compound was evaluated for 15 mice treated ip twice daily for 5 days at a dose of 1.9 mg/kg at 24 hr followed (MCMV) virus inoculation; assay type: functional; details: route intraperitoneal; in short: as §2
[10] = Cytotoxicity of HCMV in human foreskin fibroblasts cells; assay type: functional, cell-based; details: Fibroblast
In short: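 Visual cytotoxicity was scored in uninfected cells of the same host monolayers used for the plaque assays, on a 0 to 4+ scale at 35- and 60-fold magnification, at the time plaques were counted.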

[11] = test system: Mus musculus; experiment: Compound was evaluated for percent mortality of mice inoculated with murine cytomegalovirus at a concentration of 50 mg/kg at 48 h; assay type: ADME, organism-based; set-up: dose 50 mg/kg; details: in vivo; in short: as §1
[12] = test system: Mus musculus; experiment: Compound was evaluated for percent mortality of mice inoculated with murine cytomegalovirus at a concentration of 16.7 mg/kg at 6 h; assay type: organism-based; set-up: dose 16.7 mg/kg; details: in vivo; in short: as §2
[13] = species on record: Homo sapiens; experiment: Inhibition of AD169 strain human cytomegalo virus (HCMV) in human foreskin fibroblasts cell lines was determined by plaque assay; assay type: functional, organism-based; details: Fibroblast; in short: as §3
[14] = test system: Mus musculus; experiment: Compound was evaluated for percent mortality of mice inoculated with murine cytomegalovirus at a concentration of 50 mg/kg at 24 h; assay type: ADME, organism-based; set-up: dose 50 mg/kg; details: in vivo; in short: as §1
[15] = test system: L1210; experiment: In vitro inhibition of L1210 cell growth to half of the control rate; assay type: functional, cell-based; details: Mus musculus
In short: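 Murine L1210 leukemia cells in static suspension culture in Fischer's medium with compound for 4 days. Growth rate is the ratio of control to treated population doubling time; where the rate changed, the final rate was used. IC50 is the concentration giving 50% of control growth rate; single-concentration value at 100 μM.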

[16] = test system: Mus musculus; experiment: Compound was evaluated for mean day of death at 50 mg/kg at 6 h; assay type: functional; in short: as §2
[17] = test system: Mus musculus; experiment: Compound was evaluated for mean day of death at 50 mg/kg at 24 h; assay type: functional; in short: as §2
[18] = test system: Mus musculus; experiment: Compound was evaluated for mean day of death at 1.9 mg/kg at 48 h; assay type: functional; in short: as §2
[19] = Inhibition of herpes simplex virus type 1(HSV-1) in mouse embryo fibroblasts cell lines was determined by plaque assay; details: Fibroblast
[20] = test system: Mus musculus; experiment: Compound was evaluated for mean day of death at 5.6 mg/kg at 6 h; assay type: functional; in short: as §2
[21] = test system: Mus musculus; experiment: Compound was evaluated for percent mortality of mice inoculated with murine cytomegalovirus at a concentration of 1.9 mg/kg at 48 h; assay type: organism-based; set-up: dose 1.9 mg/kg; details: in vivo; in short: as §2
[22] = test system: Mus musculus; experiment: Compound was evaluated for mean day of death at 1.9 mg/kg at 24 h; assay type: functional; in short: as §2
[23] = test system: Mus musculus; experiment: Compound was evaluated for 15 mice treated ip twice daily for 5 days at a dose of 1.9 mg/kg at 6 hr followed (MCMV) virus inoculation; assay type: functional; details: route intraperitoneal; in short: as §2
[24] = test system: Mus musculus; experiment: Compound was evaluated for percent mortality of mice inoculated with murine cytomegalovirus at a concentration of 5.6 mg/kg; drug toxicity control; assay type: functional; in short: as §1
[25] = Compound was evaluated for cytotoxic activity against BSC cells; assay type: functional, cell-based; details: Cercopithecidae
In short: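 Visual cytotoxicity in uninfected areas of plaque-reduction cultures. HFF cells grown in MEM(E) + 10% FBS for HCMV (Towne) assays; BSC-1 cells for HSV-1 (S-148) assays. Drug in overlay medium. Cytopathology scored 0 to 4+ at 35- and 60-fold magnification on the staining day.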

[26] = Inhibition of herpes simplex virus type 1(HSV-1) in human foreskin fibroblasts cell lines was determined by plaque assay; assay type: functional, cell-based; details: Fibroblast; in short: as §3
[27] = test system: Mus musculus; experiment: Compound was evaluated for percent mortality of mice inoculated with murine cytomegalovirus at a concentration of 16.7 mg/kg at 24 h; assay type: organism-based; set-up: dose 16.7 mg/kg; details: in vivo; in short: as §2
[28] = test system: Mus musculus; experiment: Compound was evaluated for percent mortality of mice inoculated with murine cytomegalovirus at a concentration of 16.7 mg/kg at 48 h; assay type: organism-based; set-up: dose 16.7 mg/kg; details: in vivo; in short: as §2
[29] = test system: Mus musculus; experiment: Compound was evaluated for 15 mice treated ip twice daily for 5 days at a dose of 50 mg/kg at 6 hr followed (MCMV) virus inoculation; assay type: functional; details: route intraperitoneal; in short: as §2
[30] = test system: Mus musculus; experiment: Compound was evaluated for percent mortality of mice inoculated with murine cytomegalovirus at a concentration of 5.6 mg/kg at 48 h; assay type: ADME, organism-based; set-up: dose 5.6 mg/kg; details: in vivo; in short: as §1
[31] = Cytotoxicity of AD169 strain of HCMV in human foreskin fibroblasts cells; assay type: functional, cell-based; details: Fibroblast
[32] = test system: Mus musculus; experiment: Compound was evaluated for 15 mice treated ip twice daily for 5 days at a dose of 1.9 mg/kg at 48 hr followed (MCMV) virus inoculation; assay type: functional; details: route intraperitoneal; in short: as §2

Compound Nc1ncnc2c1c(Br)cn2COC(CO)CO has a mortality at 50 mg/kg [1] of 0%, an MDD [2] of 6.2 and an IC50 [3] of 1.9 µM. The Mortality [4] was 33%, the Activity [5] was 1 and the Activity [6] was 9. It also gave a Mortality [7] of 60%, a Mortality [8] of 20% and an Activity [9] of 9. The IC50 [10] was > 100 µM, the Mortality [11] was 87% and the Mortality [12] was 60%. It also gave an IC50 [13] of 0.6 µM, a Mortality [14] of 93% and an IC50 [15] of 0.71 µM. The MDD [16] was 10.8, the MDD [17] was 8.8 and the MDD [18] was 4.8. It also gave an IC50 [19] of 1.9 µM, an MDD [20] of 8 and a Mortality [21] of 67%. For the same compound, the MDD [22] was 4.8, the Activity [23] was 5 and the mortality at 5.6 mg/kg [24] was 0%. The IC50 [25] was > 100 µM, the IC50 [26] was 0.2 µM and the Mortality [27] was 80%. The Mortality [28] was 87%, the Activity [29] was 9 and the Mortality [30] was 40%. For the same compound, the IC50 [31] was > 158 µM and the Activity [32] was 10.

Source: ChEMBL document CHEMBL1124846, “Synthesis, antiproliferative, and antiviral activity of certain 4-substituted and 4,5-disubstituted 7-[(1,3-dihydroxy-2-propoxy)methyl]pyrrolo[2,3-d]pyrimidines” (J Med Chem, 1990)
